Source: ChEMBL document CHEMBL1130259, “Nonsymmetrically substituted cyclic urea HIV protease inhibitors” (J Med Chem, 1997)

Assays:
[1] = target: Human immunodeficiency virus type 1 protease (Human immunodeficiency virus 1) (UniProt Q72874)
[2] = Partition coefficient (logP) (HPLC); assay type: physicochemical; settings: octanol/water
[3] = target: Human immunodeficiency virus type 1 protease (Human immunodeficiency virus 1, UniProt Q72874); test: Affinity against HIV protease
[4] = Maximum concentration (10 mg/kg, orally) in plasma of dogs; assay type: ADME, organism-based, Canis lupus familiaris; parameters: dose 10 mg/kg, route oral; settings: dog, po
Method in brief: (§1)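 Three female Beagle dogs were dosed orally at 10.0 mg/kg. The compound was given at 10.0 mg/mL in PEG400/water/EtOH (60/30/10) at 1.0 mL/kg. Plasma drug was quantified by a method validated in dog plasma over 0.10–50.0 μg/mL.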

[5] = Oral bioavailability in dog (dose 10 mg/kg); assay type: ADME, organism-based, Canis lupus familiaris; settings: in vivo
Method in brief: (§2)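 Female Beagle dogs received either 10.0 mg/kg orally (three dogs; 10.0 mg/mL, 1.0 mL/kg) or 5.0 mg/kg intravenously (same formulation, 0.5 mL/kg). Vehicle was PEG400/water/EtOH (60/30/10). Plasma concentrations were assayed by a method validated over 0.10–50.0 μg/mL.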

[6] = Half life (10 mg/kg, orally) […] in dog plasma; assay type: ADME, organism-based, Canis lupus familiaris
Method in brief: as §1

[7] = Clearance (5 mg/kg, intravenously) in dog plasma; settings: iv
[8] = Apparent volume of distribution of compound (5 mg/kg, intravenously) in dogs; settings: dog, in vivo, iv, read-out: Vss
[9] = Half life (5 mg/kg, intravenously) determined by administering intravenously in dogs; settings: dog, in vivo, iv
[10] = Clearance of compound (5 mg/kg, intravenously), in dog plasma; assay type: ADME, organism-based, Canis lupus familiaris; settings: iv
Method in brief: (§3)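 Female Beagle dogs given a 5.0 mg/kg intravenous dose. Formulation was 10.0 mg/mL in PEG400/water/EtOH (60/30/10), dosed at 0.5 mL/kg. Compound levels were measured in plasma by a method validated over 0.10–50.0 μg/mL.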

[11] = Maximum concentration (10 mg/kg, perorally) in plasma of dogs; assay type: ADME, organism-based, Canis lupus familiaris; parameters: dose 10 mg/kg, route oral; settings: dog, po
Method in brief: as §1

[12] = Apparent volume of distribution of compound (5 mg/kg, intravenously) in dogs; assay type: ADME, organism-based, Canis lupus familiaris; settings: dog, in vivo, iv, read-out: Vss
Method in brief: as §3

[13] = Half life (10 mg/kg, perorally) […] in dogs; assay type: ADME, organism-based, Canis lupus familiaris; settings: dog, in vivo
Method in brief: as §1

[14] = Half life (5 mg/kg, intravenously) determined by administering intravenously in dogs; assay type: ADME, organism-based, Canis lupus familiaris; settings: dog, in vivo, iv
Method in brief: as §3

[15] = Clearance of compound in dog plasma; assay type: ADME, organism-based, Canis lupus familiaris
Method in brief: as §3

[16] = Maximum concentration in dog plasma; assay type: ADME, organism-based, Canis lupus familiaris
Method in brief: as §2

[17] = Apparent volume of distribution of compound in dog plasma; assay type: ADME, organism-based, Canis lupus familiaris; settings: read-out: Vss
Method in brief: as §3

[18] = Half life determined by administering intravenously in dog plasma; assay type: ADME, organism-based, Canis lupus familiaris; settings: iv
Method in brief: as §3

[19] = Half life determined by administering intravenously in dog; assay type: ADME, organism-based, Canis lupus familiaris; settings: in vivo, iv
Method in brief: as §3

Canis lupus familiaris = organism: Canis lupus familiaris; test: Clearance of compound in dog plasma
[20] = Maximum concentration (5 mg/kg, intravenously) in plasma of dogs; assay type: ADME, organism-based, Canis lupus familiaris; parameters: dose 5 mg/kg, route intravenous; settings: dog, iv
Method in brief: as §3

Row | Structure (SMILES) | IC90 [1] [nM] | logP [2] | Ki [3] [nM] | other results
1 | CC(C)(C)NC(=O)[C@@H]1CN(Cc2cccnc2)CCN1C[C@@H](O)C[C@@H](Cc1ccccc1)C(=O)N[C@H]1c2ccccc2C[C@H]1O | 50 | – | – | –
2 | COc1cccc(CN2C(=O)N(Cc3cccc(C(=O)Nc4ccc(C)cn4)c3)[C@H](Cc3ccccc3)[C@H](O)[C@@H](O)[C@H]2Cc2ccccc2)c1 | 41.6 | 5.51 | 0.069 | –
3 | Cc1ccc(NC(=O)c2cccc(CN3C(=O)N(Cc4cccc(N)c4)[C@H](Cc4ccccc4)[C@H](O)[C@@H](O)[C@H]3Cc3ccccc3)c2)nc1 | 16.5 | 4.47 | 0.075 | –
4 | Nc1cccc(CN2C(=O)N(Cc3cccc(N)c3)[C@H](Cc3ccccc3)[C@H](O)[C@@H](O)[C@H]2Cc2ccccc2)c1 [MOZENAVIR] | – | 3.17 | 0.31 | Cmax [4]: 6000 ng/mL; bioavailability [5]: 79.2%; half-life [6]: 2.5 h; clearance [7]: 3.33 mL/min/kg; Vd [8]: 1.3 L/kg; half-life [9]: 3.6 h
5 | Nc1cccc(CN2C(=O)N(Cc3cccc(C(=O)Nc4ncc[nH]4)c3)[C@H](Cc3ccccc3)[C@H](O)[C@@H](O)[C@H]2Cc2ccccc2)c1 | 26.2 | 3.39 | 0.012 | clearance [10]: 8.33 mL/min/kg; Cmax [11]: 900 ng/mL; bioavailability [5]: 68%; Vd [12]: 4 L/kg; half-life [13]: 10.3 h; half-life [14]: 5.6 h
6 | CC(C)c1nc(CN(C)C(=O)N[C@H](C(=O)N[C@@H](Cc2ccccc2)C[C@H](O)[C@H](Cc2ccccc2)NC(=O)OCc2cncs2)C(C)C)cs1 | 76 | – | – | –
7 | N#CCNC(=O)c1cccc(CN2C(=O)N(Cc3cccc(C(=O)NCC(=O)O)c3)[C@H](Cc3ccccc3)[C@H](O)[C@@H](O)[C@H]2Cc2ccccc2)c1 | 741 | 2.44 | 0.024 | –
8 | CC(C)(C)NC(=O)[C@@H]1C[C@@H]2CCCC[C@@H]2CN1C[C@@H](O)[C@H](Cc1ccccc1)NC(=O)[C@H](CC(N)=O)NC(=O)c1ccc2ccccc2n1 | 10.4 | – | – | –
9 | COc1cc(CN2C(=O)N(Cc3cccc(C(=O)Nc4ccc(C)cn4)c3)[C@H](Cc3ccccc3)[C@H](O)[C@@H](O)[C@H]2Cc2ccccc2)cc(OC)c1 | 282 | 5.59 | 1.9 | –
10 | O=C(Nc1ccccn1)c1cccc(CN2C(=O)N(Cc3cccc([N+](=O)[O-])c3)[C@H](Cc3ccccc3)[C@H](O)[C@@H](O)[C@H]2Cc2ccccc2)c1 | 97.5 | 5.05 | 0.096 | –
11 | O=C(Nc1ccccn1)c1cccc(CN2C(=O)N(Cc3cccc(C(=O)Nc4ccccn4)c3)[C@H](Cc3ccccc3)[C@H](O)[C@@H](O)[C@H]2Cc2ccccc2)c1 | 2.8 | – | – | clearance [15]: 70 mL/min/kg; Cmax [16]: < 200 ng/mL; Vd [17]: 10.3 L/kg; half-life [18]: 1.1 h
12 | COc1cc(CN2C(=O)N(Cc3cccc(C(=O)Nc4ccccn4)c3)[C@H](Cc3ccccc3)[C@H](O)[C@@H](O)[C@H]2Cc2ccccc2)cc(OC)c1 | 129 | 5.2 | 0.86 | –
13 | Cc1ccc(NC(=O)c2cccc(CN3C(=O)N(Cc4cccc(C(=O)Nc5ccc(C)cn5)c4)[C@H](Cc4ccccc4)[C@H](O)[C@@H](O)[C@H]3Cc3ccccc3)c2)nc1 | 3.1 | – | – | Cmax [16]: 100 ng/mL; Vd [17]: 4.5 L/kg; half-life [19]: 1 h; clearance (Canis lupus familiaris): 66.7 mL/min/kg
14 | CC(C)CN(C[C@@H](O)[C@H](Cc1ccccc1)NC(=O)O[C@H]1CCOC1)S(=O)(=O)c1ccc(N)cc1 | 46 | – | – | –
15 | COc1cc(CN2C(=O)N(Cc3cccc(C(=O)Nc4cnccn4)c3)[C@H](Cc3ccccc3)[C@H](O)[C@@H](O)[C@H]2Cc2ccccc2)cc(OC)c1 | 743 | 4.84 | 2.51 | –
16 | O=C1N(Cc2ccc(CO)cc2)[C@H](Cc2ccccc2)[C@H](O)[C@@H](O)[C@@H](Cc2ccccc2)N1Cc1ccc(CO)cc1 [DMP-323] | 115 | 3.56 | – | –
17 | COc1cc(CN2C(=O)N(Cc3cccc(C(=O)Nc4cccc(C)n4)c3)[C@H](Cc3ccccc3)[C@H](O)[C@@H](O)[C@H]2Cc2ccccc2)cc(OC)c1 | 282 | 5.69 | 0.7 | –
18 | COc1cccc(CN2C(=O)N(Cc3cccc(C(=O)Nc4cccc(C)n4)c3)[C@H](Cc3ccccc3)[C@H](O)[C@@H](O)[C@H]2Cc2ccccc2)c1 | 42.7 | 5.54 | 0.053 | –
19 | Nc1cccc(CN2C(=O)N(Cc3cccc(C(=O)Nc4nc5ccccc5[nH]4)c3)[C@H](Cc3ccccc3)[C@H](O)[C@@H](O)[C@H]2Cc2ccccc2)c1 | 13.2 | 4.95 | 0.023 | Cmax [20]: 5500 ng/mL; bioavailability [5]: 109%; half-life [14]: 1.5 h
20 | O=C(Nc1cnccn1)c1cccc(CN2C(=O)N(Cc3cccc(C(=O)Nc4cnccn4)c3)[C@H](Cc3ccccc3)[C@H](O)[C@@H](O)[C@H]2Cc2ccccc2)c1 | 3.5 | – | – | clearance [15]: 46.7 mL/min/kg; Cmax [16]: 400 ng/mL; Vd [17]: 3 L/kg; half-life [18]: 0.8 h
21 | COc1cccc(CN2C(=O)N(Cc3cccc(C(=O)Nc4cnccn4)c3)[C@H](Cc3ccccc3)[C@H](O)[C@@H](O)[C@H]2Cc2ccccc2)c1 | 91.2 | 4.75 | 0.038 | –
22 | COc1cccc(CN2C(=O)N(Cc3cccc(C(=O)Nc4ccccn4)c3)[C@H](Cc3ccccc3)[C@H](O)[C@@H](O)[C@H]2Cc2ccccc2)c1 | 30 | 5.06 | 0.047 | –
23 | CC(C)(C)NC(=O)c1cccc(CN2C(=O)N(Cc3cccc(N)c3)[C@H](Cc3ccccc3)[C@H](O)[C@@H](O)[C@H]2Cc2ccccc2)c1 | 114 | 5.28 | 0.41 | –
24 | Nc1cccc(CN2C(=O)N(Cc3cccc(C(=O)Nc4cnccn4)c3)[C@H](Cc3ccccc3)[C@H](O)[C@@H](O)[C@H]2Cc2ccccc2)c1 | 20.2 | 3.77 | 0.016 | –
